ChEMBL document CHEMBL5303300, “EUbOPEN Chemogenomics Library - Multiplex” (2023)
Values joined by “and” are separate entries in the source; they are usually repeats but may differ in a detail not shown here. Identical values can stand only once.

Test system: U2OS
Assay: Multiplex assay against U2OS
Type: toxicity, cell-based
Conditions: human, number of replicates 2
Outline: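 Live cells carried four stains from seeding: Hoechst33342, BioTracker Green Microtubule Cytoskeleton Dye, MitoTracker Red and Annexin V Alexa Fluor 680. They were imaged on a CQ1 microscope at 37°C and 5% CO2 after compound addition. Using CellPathfinder machine-learning gating, cells were split into Hoechst high-intensity objects or normal cells, normal cells into healthy, pyknosed or fragmented nuclei, and pyknosed cells into mitotic or apoptotic; tubulin, mitochondrial-mass and membrane-permeability phenotypes are per cents of healthy-nucleus cells.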

[1] = 12 h, 1 µM, compound concentration 1 uM
[2] = 12 h, 10 µM, compound concentration 10 uM
[3] = 24 h, 1 µM, compound concentration 1 uM
[4] = 24 h, 10 µM, compound concentration 10 uM
[5] = 48 h, 1 µM, compound concentration 1 uM
[6] = 48 h, 10 µM, compound concentration 10 uM

For `CC(C)NC(=O)[C@H]1CCC[C@H]1Nc1nc(Nc2ccc(C(=O)N(C)C3CCN(C)CC3)cc2)ncc1Cl`, the “Population Apoptotic (%)” value [1] was 75% and 60%, the “Population Fragmented Nuclei (%)” value [1] was 17% and 6% and the “Population Healthy Nuclei (%)” value [1] was 72% and 81%. The “Population Hoechst High Intensity Objects (%)” value [1] was 0%, the “Population Membrane Permeable-Phenotype (%)” value [1] was 0% and 2% and the “Population Mitochondria Different-Phenotype (%)” value [1] was 0%. For the same compound, the “Population Mitotic Cells (%)” value [1] was 25% and 40%, the “Population Normal (%)” value [1] was 100% and 99% and the “Population Pyknosed Nuclei (%)” value [1] was 10% and 12%. The “Population Tubulin-Different-Phenotype (%)” value [1] was 65% and 57%, the “Population Apoptotic (%)” value [2] was 100% and 69% and the “Population Healthy Nuclei (%)” value [2] was 65% and 73%. The “Population Hoechst High Intensity Objects (%)” value [2] was 0%, the “Population Membrane Permeable-Phenotype (%)” value [2] was 13% and 18% and the “Population Mitochondria Different-Phenotype (%)” value [2] was 0% and 15%. For the same compound, the “Population Normal (%)” value [2] was 100%, the “Population Pyknosed Nuclei (%)” value [2] was 8% and 20% and the “Population Tubulin-Different-Phenotype (%)” value [2] was 40% and 36%. The “Population Apoptotic (%)” value [3] was 42% and 87%, the “Population Fragmented Nuclei (%)” value [3] was 8% and 3% and the “Population Healthy Nuclei (%)” value [3] was 70% and 83%. For the same compound, the “Population Hoechst High Intensity Objects (%)” value [3] was 0%, the “Population Membrane Permeable-Phenotype (%)” value [3] was 4% and 1% and the “Population Mitochondria Different-Phenotype (%)” value [3] was 0%. For the same compound, the “Population Normal (%)” value [3] was 100%, the “Population Pyknosed Nuclei (%)” value [3] was 20% and 12% and the “Population Tubulin-Different-Phenotype (%)” value [3] was 58% and 61%. The “Population Apoptotic (%)” value [4] was 75% and 82%, the “Population Healthy Nuclei (%)” value [4] was 43% and 65% and the “Population Hoechst High Intensity Objects (%)” value [4] was 0%. The “Population Membrane Permeable-Phenotype (%)” value [4] was 15% and 13%, the “Population Mitochondria Different-Phenotype (%)” value [4] was 46% and 31% and the “Population Mitotic Cells (%)” value [4] was 25% and 17%. The “Population Normal (%)” value [4] was 100%, the “Population Pyknosed Nuclei (%)” value [4] was 13% and 28% and the “Population Tubulin-Different-Phenotype (%)” value [4] was 53% and 45%. For the same compound, the “Population Apoptotic (%)” value [5] was 72% and 90%, the “Population Fragmented Nuclei (%)” value [5] was 10% and 18% and the “Population Healthy Nuclei (%)” value [5] was 64% and 58%. For the same compound, the “Population Hoechst High Intensity Objects (%)” value [5] was 0%, the “Population Membrane Permeable-Phenotype (%)” value [5] was 5% and 0% and the “Population Mitochondria Different-Phenotype (%)” value [5] was 0%. For the same compound, the “Population Mitotic Cells (%)” value [5] was 27% and 10%, the “Population Normal (%)” value [5] was 99% and 100% and the “Population Pyknosed Nuclei (%)” value [5] was 24% and 23%. For the same compound, the “Population Tubulin-Different-Phenotype (%)” value [5] was 68% and 48%, the “Population Apoptotic (%)” value [6] was 90% and 89% and the “Population Hoechst High Intensity Objects (%)” value [6] was 0%. For the same compound, the “Population Membrane Permeable-Phenotype (%)” value [6] was 0% and 25%, the “Population Mitotic Cells (%)” value [6] was 10% and the “Population Normal (%)” value [6] was 100% and 99%. For the same compound, the “Population Pyknosed Nuclei (%)” value [6] was 38% and 51% and the “Population Tubulin-Different-Phenotype (%)” value [6] was 50% and 52%.

For `COc1cc(N(C)c2ccnc3ccc(C(F)(F)F)cc23)cc(OC)c1OC`, the “Population Apoptotic (%)” value [1] was 75% and 100%, the “Population Healthy Nuclei (%)” value [1] was 84% and 54% and the “Population Hoechst High Intensity Objects (%)” value [1] was 0%. The “Population Membrane Permeable-Phenotype (%)” value [1] was 2% and 8%, the “Population Mitochondria Different-Phenotype (%)” value [1] was 3% and 0% and the “Population Mitotic Cells (%)” value [1] was 25% and 0%. For the same compound, the “Population Normal (%)” value [1] was 100%, the “Population Pyknosed Nuclei (%)” value [1] was 10% and 22% and the “Population Tubulin-Different-Phenotype (%)” value [1] was 76% and 50%. For the same compound, the “Population Apoptotic (%)” value [2] was 50% and 51%, the “Population Healthy Nuclei (%)” value [2] was 65% and 78% and the “Population Hoechst High Intensity Objects (%)” value [2] was 0%. For the same compound, the “Population Membrane Permeable-Phenotype (%)” value [2] was 10% and 4%, the “Population Mitochondria Different-Phenotype (%)” value [2] was 10% and 5% and the “Population Mitotic Cells (%)” value [2] was 50% and 48%. The “Population Normal (%)” value [2] was 100%, the “Population Pyknosed Nuclei (%)” value [2] was 6% and 16% and the “Population Tubulin-Different-Phenotype (%)” value [2] was 26% and 34%. The “Population Apoptotic (%)” value [3] was 100% and 86%, the “Population Fragmented Nuclei (%)” value [3] was 10% and 3% and the “Population Healthy Nuclei (%)” value [3] was 75% and 92%. For the same compound, the “Population Hoechst High Intensity Objects (%)” value [3] was 0%, the “Population Membrane Permeable-Phenotype (%)” value [3] was 0% and the “Population Mitochondria Different-Phenotype (%)” value [3] was 4% and 0%. The “Population Mitotic Cells (%)” value [3] was 0% and 13%, the “Population Normal (%)” value [3] was 100% and the “Population Pyknosed Nuclei (%)” value [3] was 14% and 4%. The “Population Tubulin-Different-Phenotype (%)” value [3] was 57% and 76%, the “Population Apoptotic (%)” value [4] was 66% and 75% and the “Population Healthy Nuclei (%)” value [4] was 65% and 79%. For the same compound, the “Population Hoechst High Intensity Objects (%)” value [4] was 0%, the “Population Membrane Permeable-Phenotype (%)” value [4] was 0% and 5% and the “Population Mitochondria Different-Phenotype (%)” value [4] was 14% and 9%. The “Population Mitotic Cells (%)” value [4] was 33% and 24%, the “Population Normal (%)” value [4] was 100% and the “Population Pyknosed Nuclei (%)” value [4] was 9% and 15%. For the same compound, the “Population Tubulin-Different-Phenotype (%)” value [4] was 47% and 45%, the “Population Apoptotic (%)” value [5] was 75% and 73% and the “Population Fragmented Nuclei (%)” value [5] was 11% and 3%. For the same compound, the “Population Healthy Nuclei (%)” value [5] was 80% and 90%, the “Population Hoechst High Intensity Objects (%)” value [5] was 0% and the “Population Membrane Permeable-Phenotype (%)” value [5] was 2% and 1%. The “Population Mitochondria Different-Phenotype (%)” value [5] was 2% and 0%, the “Population Mitotic Cells (%)” value [5] was 25% and 26% and the “Population Normal (%)” value [5] was 100%. For the same compound, the “Population Pyknosed Nuclei (%)” value [5] was 7% and 6%, the “Population Tubulin-Different-Phenotype (%)” value [5] was 76% and 84% and the “Population Apoptotic (%)” value [6] was 66% and 72%. For the same compound, the “Population Healthy Nuclei (%)” value [6] was 58% and 87%, the “Population Hoechst High Intensity Objects (%)” value [6] was 0% and the “Population Membrane Permeable-Phenotype (%)” value [6] was 11% and 3%. For the same compound, the “Population Mitochondria Different-Phenotype (%)” value [6] was 14% and 4%, the “Population Mitotic Cells (%)” value [6] was 33% and 27% and the “Population Normal (%)” value [6] was 100%. The “Population Pyknosed Nuclei (%)” value [6] was 26% and 9% and the “Population Tubulin-Different-Phenotype (%)” value [6] was 40% and 49%.

`CNc1ncc2cc(-c3ccc(-c4cccc(C)n4)cc3Cl)c(=O)n(C[C@H]3OC[C@H](N)CO3)c2n1` was tested, and the “Population Apoptotic (%)” value [1] was 75% and 70%, the “Population Healthy Nuclei (%)” value [1] was 33% and 85% and the “Population Hoechst High Intensity Objects (%)” value [1] was 0%. For the same compound, the “Population Mitochondria Different-Phenotype (%)” value [1] was 7% and 0%, the “Population Mitotic Cells (%)” value [1] was 25% and 29% and the “Population Normal (%)” value [1] was 100% and 99%. The “Population Pyknosed Nuclei (%)” value [1] was 19% and 10%, the “Population Tubulin-Different-Phenotype (%)” value [1] was 42% and 70% and the “Population Apoptotic (%)” value [2] was 60% and 36%. For the same compound, the “Population Fragmented Nuclei (%)” value [2] was 38% and 16%, the “Population Healthy Nuclei (%)” value [2] was 28% and 54% and the “Population Hoechst High Intensity Objects (%)” value [2] was 5% and 0%. For the same compound, the “Population Membrane Permeable-Phenotype (%)” value [2] was 15% and 11%, the “Population Mitotic Cells (%)” value [2] was 39% and 63% and the “Population Normal (%)” value [2] was 94% and 99%. For the same compound, the “Population Pyknosed Nuclei (%)” value [2] was 32% and 29%, the “Population Tubulin-Different-Phenotype (%)” value [2] was 50% and 38% and the “Population Apoptotic (%)” value [3] was 80% and 76%. The “Population Healthy Nuclei (%)” value [3] was 42% and 79%, the “Population Hoechst High Intensity Objects (%)” value [3] was 0% and the “Population Mitochondria Different-Phenotype (%)” value [3] was 5% and 1%. The “Population Mitotic Cells (%)” value [3] was 20% and 23%, the “Population Normal (%)” value [3] was 100% and 99% and the “Population Pyknosed Nuclei (%)” value [3] was 23% and 12%. The “Population Tubulin-Different-Phenotype (%)” value [3] was 50% and 75%, the “Population Apoptotic (%)” value [4] was 43% and 53% and the “Population Fragmented Nuclei (%)” value [4] was 31% and 17%. For the same compound, the “Population Healthy Nuclei (%)” value [4] was 20% and 51%, the “Population Hoechst High Intensity Objects (%)” value [4] was 6% and 1% and the “Population Mitochondria Different-Phenotype (%)” value [4] was 57% and 19%. The “Population Mitotic Cells (%)” value [4] was 56% and 46%, the “Population Normal (%)” value [4] was 93% and 98% and the “Population Pyknosed Nuclei (%)” value [4] was 47% and 31%. For the same compound, the “Population Tubulin-Different-Phenotype (%)” value [4] was 21% and 32%, the “Population Apoptotic (%)” value [5] was 75% and 83% and the “Population Healthy Nuclei (%)” value [5] was 54% and 80%. The “Population Hoechst High Intensity Objects (%)” value [5] was 0%, the “Population Membrane Permeable-Phenotype (%)” value [5] was 9% and 2% and the “Population Mitochondria Different-Phenotype (%)” value [5] was 4% and 1%. The “Population Mitotic Cells (%)” value [5] was 25% and 16%, the “Population Normal (%)” value [5] was 100% and 99% and the “Population Pyknosed Nuclei (%)” value [5] was 16% and 13%. For the same compound, the “Population Tubulin-Different-Phenotype (%)” value [5] was 73% and 79%, the “Population Apoptotic (%)” value [6] was 60% and 61% and the “Population Fragmented Nuclei (%)” value [6] was 45% and 16%. For the same compound, the “Population Hoechst High Intensity Objects (%)” value [6] was 5% and 1%, the “Population Mitotic Cells (%)” value [6] was 39% and 38% and the “Population Normal (%)” value [6] was 94% and 98%. The “Population Pyknosed Nuclei (%)” value [6] was 41% and 34% and the “Population Tubulin-Different-Phenotype (%)” value [6] was 44% and 50%.
